Experimental data as given in ChEMBL document CHEMBL1158082, “Cytotoxic hypothemycin analogues from Hypomyces subiculosus” (J Nat Prod, 2006).

Legend:
Assay type in all cases: functional, cell-based
COLO-829 = assay: Cytotoxicity against human COLO829 cells
Procedure, shortened: (§1)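 Cells were kept in McCoy's 5A with 10% FBS and 2 mM L-glutamine at 37 °C and 5% CO2. About 4000 cells per well were plated and left to adhere overnight. Compounds from 50 mM DMSO stocks were diluted in medium (dilution series 100 µM to 0.1 pM, before addition) and added in duplicate. After 72 h, viability was read by CellTiter-Glo luminescence at room temperature.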

HT-29 = assay: Cytotoxicity against human HT-29 cells; procedure, shortened: as §1
SK-OV-3 = assay: Cytotoxicity against human SKOV3 cells; procedure, shortened: as §1

Structure (SMILES) | IC50 (COLO-829) [nM] | IC50 (HT-29) [nM] | IC50 (SK-OV-3) [nM]
C[C@H]1C/C=C/[C@@H](O)[C@@H](O)CC[C@H]2O[C@@H]2c2cc(O)cc(O)c2C(=O)O1 | > 100000 | > 100000 | > 100000
COc1cc(O)c2c(c1)[C@H]1O[C@@H]1CCCC(=O)CCC[C@H](C)OC2=O | – | – | > 100000
C[C@H]1C/C=C\C(=O)[C@@H](O)[C@@H](O)C[C@H]2O[C@@H]2c2cc(O)cc(O)c2C(=O)O1 | 38 | 100 | 1800
COc1cc(O)c2c(c1)[C@H]1O[C@@H]1C[C@H](O)[C@H](O)C(=O)/C=C\C[C@H](C)OC2=O [HYPOTHEMYCIN] | 70 | 150 | 5900
